Source: the M2OR odorant receptor database
Substitutions are numbered along the chain they refer to.

Assays:
Conditions in all cases: stereoisomer not certain
[1] = target: T1, OR4X2 (Homo sapiens) (UniProt Q8NGF9)
T1 sequence (whole entry): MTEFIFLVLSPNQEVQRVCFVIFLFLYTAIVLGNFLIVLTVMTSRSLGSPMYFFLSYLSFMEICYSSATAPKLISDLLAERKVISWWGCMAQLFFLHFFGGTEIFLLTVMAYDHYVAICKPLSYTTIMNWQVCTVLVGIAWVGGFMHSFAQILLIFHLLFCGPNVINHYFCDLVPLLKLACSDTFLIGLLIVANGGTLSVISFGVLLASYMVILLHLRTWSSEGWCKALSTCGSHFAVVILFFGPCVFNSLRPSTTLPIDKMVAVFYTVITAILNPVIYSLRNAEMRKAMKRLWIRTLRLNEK
Outline: (§1)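 Values were gathered from published papers (main text and supplementary material), with extra details requested from the original authors when needed, and checked for typos and inconsistencies. Each receptor–molecule pair is called responsive (active) if the original authors judged the measured signal statistically different from baseline, and non-responsive (inactive) otherwise. Assay methods varied by source, often transient mammalian cell-line luciferase assays. Recorded details include cell line, G-protein, co-transfected protein and tags.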

[2] = target: T2, OR51B5 (Homo sapiens) (UniProt Q9H339)
T2 sequence (whole entry): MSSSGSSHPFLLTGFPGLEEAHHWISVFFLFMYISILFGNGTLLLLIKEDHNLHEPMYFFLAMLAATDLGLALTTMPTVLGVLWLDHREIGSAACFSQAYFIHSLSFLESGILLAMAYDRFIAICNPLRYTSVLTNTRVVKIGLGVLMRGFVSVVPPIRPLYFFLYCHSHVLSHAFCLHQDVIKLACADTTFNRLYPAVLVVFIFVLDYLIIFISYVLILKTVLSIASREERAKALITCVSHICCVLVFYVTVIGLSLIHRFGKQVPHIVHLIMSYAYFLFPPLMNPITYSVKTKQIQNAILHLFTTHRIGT
Outline: as §1

[3] = target: T3, OR51E1 (Homo sapiens) (UniProt Q8TCB6)
T3 sequence (whole entry): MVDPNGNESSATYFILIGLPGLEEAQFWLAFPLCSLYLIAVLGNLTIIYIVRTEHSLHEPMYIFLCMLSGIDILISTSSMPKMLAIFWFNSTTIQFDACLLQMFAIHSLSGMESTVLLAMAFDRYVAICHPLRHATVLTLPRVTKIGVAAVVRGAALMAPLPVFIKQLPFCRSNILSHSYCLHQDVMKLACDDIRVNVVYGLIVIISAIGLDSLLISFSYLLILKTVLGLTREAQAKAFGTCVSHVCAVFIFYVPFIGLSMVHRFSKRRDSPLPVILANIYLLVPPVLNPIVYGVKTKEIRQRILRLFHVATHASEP
Outline: as §1

[4] = target: T4, OR51E2 (Homo sapiens) (UniProt Q9H255)
T4 sequence (whole entry): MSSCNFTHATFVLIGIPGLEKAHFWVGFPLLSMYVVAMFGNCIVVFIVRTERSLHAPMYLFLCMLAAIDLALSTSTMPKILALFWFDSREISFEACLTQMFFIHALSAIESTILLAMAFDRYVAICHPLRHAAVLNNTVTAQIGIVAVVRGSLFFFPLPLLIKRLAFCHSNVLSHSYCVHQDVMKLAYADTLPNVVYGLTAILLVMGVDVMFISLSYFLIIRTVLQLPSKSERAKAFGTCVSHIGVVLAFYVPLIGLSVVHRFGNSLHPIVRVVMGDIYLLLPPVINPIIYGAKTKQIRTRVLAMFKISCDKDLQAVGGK
Outline: as §1

[5] = target: T5, OR4S2 (Homo sapiens) (UniProt Q8NH73)
T5 sequence (whole entry): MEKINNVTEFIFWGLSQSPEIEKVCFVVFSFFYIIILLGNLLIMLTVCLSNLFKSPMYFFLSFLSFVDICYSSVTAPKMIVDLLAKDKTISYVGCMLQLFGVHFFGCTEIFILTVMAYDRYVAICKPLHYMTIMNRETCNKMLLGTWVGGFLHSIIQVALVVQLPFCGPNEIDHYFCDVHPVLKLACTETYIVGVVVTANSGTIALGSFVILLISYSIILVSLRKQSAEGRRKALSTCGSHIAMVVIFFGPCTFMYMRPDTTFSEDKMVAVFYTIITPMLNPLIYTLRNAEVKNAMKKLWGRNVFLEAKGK
Outline: as §1

[6] = target: T6, OR4X1 (Homo sapiens) (UniProt Q8NH49)
T6 sequence (whole entry): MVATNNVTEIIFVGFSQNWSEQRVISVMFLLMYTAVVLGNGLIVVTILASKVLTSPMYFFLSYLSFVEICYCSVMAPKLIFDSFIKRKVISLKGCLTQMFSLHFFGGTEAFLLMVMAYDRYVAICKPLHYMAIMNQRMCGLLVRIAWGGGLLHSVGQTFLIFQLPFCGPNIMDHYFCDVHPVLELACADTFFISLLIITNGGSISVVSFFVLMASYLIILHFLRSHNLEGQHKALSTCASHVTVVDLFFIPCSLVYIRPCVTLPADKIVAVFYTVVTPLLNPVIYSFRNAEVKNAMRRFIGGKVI
Outline: as §1

[7] = target: T7, OR51A2 (Homo sapiens) (UniProt Q8NGJ7)
T7 sequence (whole entry): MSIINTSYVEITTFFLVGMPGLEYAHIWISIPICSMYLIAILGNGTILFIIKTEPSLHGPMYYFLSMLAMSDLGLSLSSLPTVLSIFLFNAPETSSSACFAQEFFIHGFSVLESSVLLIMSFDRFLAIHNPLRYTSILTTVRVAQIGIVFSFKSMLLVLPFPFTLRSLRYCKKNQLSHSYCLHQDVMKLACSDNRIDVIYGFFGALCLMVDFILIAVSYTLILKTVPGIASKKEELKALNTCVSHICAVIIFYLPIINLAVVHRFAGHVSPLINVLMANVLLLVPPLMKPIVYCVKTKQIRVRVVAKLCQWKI
Outline: as §1

[8] = target: T8, OR51A4 (Homo sapiens) (UniProt Q8NGJ6)
T8 sequence (whole entry): T7 sequence (whole entry) with G59E, T94I, S97N, S167N, P227L, E235Q, G267R, M288T, K289N, W311R
Outline: as §1

[9] = target: T9, OR51A7 (Homo sapiens) (UniProt Q8NH64)
T9 sequence (whole entry): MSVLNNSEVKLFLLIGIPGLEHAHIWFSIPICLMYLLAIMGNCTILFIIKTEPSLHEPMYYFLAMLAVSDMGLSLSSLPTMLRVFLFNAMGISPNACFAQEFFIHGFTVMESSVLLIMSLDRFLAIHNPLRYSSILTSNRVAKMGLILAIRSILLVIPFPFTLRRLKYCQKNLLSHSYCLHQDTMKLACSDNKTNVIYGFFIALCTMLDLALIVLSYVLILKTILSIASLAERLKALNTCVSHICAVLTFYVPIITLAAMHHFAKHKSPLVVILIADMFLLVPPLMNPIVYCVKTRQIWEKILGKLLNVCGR
Outline: as §1

[10] = target: T10, OR51B2 (Homo sapiens) (UniProt Q9Y5P1)
T10 sequence (whole entry): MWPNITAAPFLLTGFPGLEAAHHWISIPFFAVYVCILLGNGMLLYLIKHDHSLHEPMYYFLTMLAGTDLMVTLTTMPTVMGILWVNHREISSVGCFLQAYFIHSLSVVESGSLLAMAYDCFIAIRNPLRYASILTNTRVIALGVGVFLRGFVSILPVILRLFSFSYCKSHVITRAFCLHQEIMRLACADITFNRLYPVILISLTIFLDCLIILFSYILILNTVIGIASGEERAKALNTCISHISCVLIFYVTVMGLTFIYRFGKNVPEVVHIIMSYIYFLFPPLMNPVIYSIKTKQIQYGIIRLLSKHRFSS
Outline: as §1

[11] = target: T11, OR51B4 (Homo sapiens) (UniProt Q9Y5P0)
T11 sequence (whole entry): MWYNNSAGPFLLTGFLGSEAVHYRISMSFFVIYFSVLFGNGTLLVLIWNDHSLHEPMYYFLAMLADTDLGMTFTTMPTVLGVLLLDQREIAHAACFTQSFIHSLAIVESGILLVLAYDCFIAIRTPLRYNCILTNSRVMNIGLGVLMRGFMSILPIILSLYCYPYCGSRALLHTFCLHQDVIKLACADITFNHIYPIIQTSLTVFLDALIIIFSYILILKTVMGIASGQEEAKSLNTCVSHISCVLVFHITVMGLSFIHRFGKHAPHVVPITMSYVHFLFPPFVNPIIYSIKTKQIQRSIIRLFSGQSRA
Outline: as §1

[12] = target: T12, OR51B6 (Homo sapiens) (UniProt Q9H340)
T12 sequence (whole entry): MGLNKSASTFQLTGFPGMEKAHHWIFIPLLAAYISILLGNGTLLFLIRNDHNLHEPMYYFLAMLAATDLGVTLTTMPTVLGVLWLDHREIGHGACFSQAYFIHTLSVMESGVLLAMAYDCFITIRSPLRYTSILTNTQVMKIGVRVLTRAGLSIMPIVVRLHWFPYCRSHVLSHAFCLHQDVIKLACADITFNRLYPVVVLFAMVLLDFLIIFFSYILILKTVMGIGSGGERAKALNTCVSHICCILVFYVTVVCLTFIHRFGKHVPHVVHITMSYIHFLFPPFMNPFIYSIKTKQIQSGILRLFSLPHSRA
Outline: as §1

[13] = target: T13, OR51D1 (Homo sapiens) (UniProt Q8NGF3)
T13 sequence (whole entry): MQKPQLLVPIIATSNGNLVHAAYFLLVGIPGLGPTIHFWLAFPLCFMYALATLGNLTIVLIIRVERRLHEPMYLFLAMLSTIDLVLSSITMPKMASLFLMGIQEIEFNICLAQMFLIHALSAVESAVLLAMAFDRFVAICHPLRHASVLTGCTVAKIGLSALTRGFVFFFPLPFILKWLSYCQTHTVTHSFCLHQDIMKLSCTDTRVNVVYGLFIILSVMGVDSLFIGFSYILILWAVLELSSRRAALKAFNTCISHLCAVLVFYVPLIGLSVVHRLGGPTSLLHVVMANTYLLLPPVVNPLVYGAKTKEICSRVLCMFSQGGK
Outline: as §1

[14] = target: T14, OR51E1 (Homo sapiens) (UniProt Q8TCB6); remark: listed apart in the source
T14 sequence (whole entry): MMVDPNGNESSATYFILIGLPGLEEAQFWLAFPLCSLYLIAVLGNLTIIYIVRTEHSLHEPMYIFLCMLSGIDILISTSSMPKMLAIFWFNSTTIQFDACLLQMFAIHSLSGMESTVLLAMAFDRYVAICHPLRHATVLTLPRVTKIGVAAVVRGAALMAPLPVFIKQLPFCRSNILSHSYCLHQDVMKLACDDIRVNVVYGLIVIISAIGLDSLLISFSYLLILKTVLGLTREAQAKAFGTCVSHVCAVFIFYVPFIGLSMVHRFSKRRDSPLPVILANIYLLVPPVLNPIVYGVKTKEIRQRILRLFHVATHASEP
Outline: as §1

[15] = target: T15, OR51F2 (Homo sapiens) (UniProt Q8NH61)
T15 sequence (whole entry): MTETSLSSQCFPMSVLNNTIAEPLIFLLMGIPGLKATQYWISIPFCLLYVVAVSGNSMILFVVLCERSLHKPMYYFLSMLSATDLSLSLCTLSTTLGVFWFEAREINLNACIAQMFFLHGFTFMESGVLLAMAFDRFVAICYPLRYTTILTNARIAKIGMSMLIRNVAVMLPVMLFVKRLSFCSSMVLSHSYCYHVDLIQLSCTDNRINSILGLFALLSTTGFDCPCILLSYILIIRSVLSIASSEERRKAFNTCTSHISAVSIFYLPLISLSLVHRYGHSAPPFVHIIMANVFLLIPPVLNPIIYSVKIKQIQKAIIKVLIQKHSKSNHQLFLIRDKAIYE
Outline: as §1

[16] = target: T16, OR51G1 (Homo sapiens) (UniProt Q8NGK1)
T16 sequence (whole entry): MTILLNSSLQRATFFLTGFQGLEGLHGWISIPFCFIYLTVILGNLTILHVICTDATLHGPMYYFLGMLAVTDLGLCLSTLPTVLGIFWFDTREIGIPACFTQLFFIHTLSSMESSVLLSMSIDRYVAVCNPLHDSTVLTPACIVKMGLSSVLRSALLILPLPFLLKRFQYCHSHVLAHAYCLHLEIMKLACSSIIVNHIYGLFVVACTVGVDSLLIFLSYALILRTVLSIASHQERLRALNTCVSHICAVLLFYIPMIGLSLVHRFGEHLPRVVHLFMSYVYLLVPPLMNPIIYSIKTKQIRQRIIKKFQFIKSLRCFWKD
Outline: as §1

[17] = target: T17, OR51G2 (Homo sapiens) (UniProt Q8NGK0)
T17 sequence (whole entry): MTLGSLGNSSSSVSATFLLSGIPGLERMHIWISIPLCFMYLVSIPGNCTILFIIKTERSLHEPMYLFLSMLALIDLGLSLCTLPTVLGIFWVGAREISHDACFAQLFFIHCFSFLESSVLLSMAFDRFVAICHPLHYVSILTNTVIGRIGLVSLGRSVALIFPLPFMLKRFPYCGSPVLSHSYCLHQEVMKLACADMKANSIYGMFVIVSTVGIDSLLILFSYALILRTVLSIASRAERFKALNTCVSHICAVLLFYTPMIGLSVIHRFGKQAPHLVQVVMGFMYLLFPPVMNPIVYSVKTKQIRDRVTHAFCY
Outline: as §1

[18] = target: T18, OR51I1 (Homo sapiens) (UniProt Q9H343)
T18 sequence (whole entry): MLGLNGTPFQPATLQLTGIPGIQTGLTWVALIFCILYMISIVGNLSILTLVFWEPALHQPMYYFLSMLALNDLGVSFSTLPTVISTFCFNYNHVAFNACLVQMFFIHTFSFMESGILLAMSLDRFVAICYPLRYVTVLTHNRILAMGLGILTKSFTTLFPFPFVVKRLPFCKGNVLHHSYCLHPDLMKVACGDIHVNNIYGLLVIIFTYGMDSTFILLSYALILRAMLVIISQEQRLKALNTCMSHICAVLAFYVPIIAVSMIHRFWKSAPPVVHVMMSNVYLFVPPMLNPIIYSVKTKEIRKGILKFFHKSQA
Outline: as §1

Measured: odorant receptor agonist call

CC(C)=CCCC(C)=CCO
inactive: [1] | [2] | [3] | [4]

CCCCCCCCCCCCCCC(=O)O
inactive: [2]

CC1=C(O)C(=O)OC1C (configuration not stated)
not listed: [3]
inactive: all other assays above
